Measurements taken from ChEMBL document CHEMBL1143843, “Antiviral and cellular metabolism interactions between Dexelvucitabine and lamivudine” (Antimicrob Agents Chemother, 2007).
Calls of active or inactive are those of the source. No cut-off for these calls is given here.

Experiments:
[1] = system: CCRF-CEM; experiment: (§1) Reduction in dexelvucitabine diphosphate choline level in human CEM cells at 1 uM; type: functional; design: scale not given: the % may be the effect or the level left
How it was run: (§2)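 CEM or PHA-stimulated primary human PBM cells (2 x 10^6 per point) given 10 µM [3H]DFC plus unlabeled 3TC at 1, 33.3 or 100 µM for 4 h, in triplicate; 60% methanol extracts resolved by ion-pairing reverse-phase C18 HPLC; metabolites (TP, DP-choline) quantified by scintillation counting as pmol/10^6 cells.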

[2] = system: CCRF-CEM; experiment: Reduction in dexelvucitabine diphosphate choline level in human CEM cells at 100 uM; type: functional; design: scale not given: the % may be the effect or the level left; how it was run: as §2
[3] = system: Human immunodeficiency virus 1; experiment: Antiviral activity against HIV1 LAI in human PBM cells; type: functional, organism-based; conditions: Human immunodeficiency virus 1, LAI, PBMC
How it was run: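 HIV-1 LAI added to PHA-stimulated (3-day) primary human PBM cells 1 h before drugs; medium with recombinant IL-2 (26.5 units/ml); drugs alone or combined at fixed ratios (10:1, 3:1, 25:1, 100:1); 5 days culture; supernatant virus pelleted by centrifugation, RT activity measured radiometrically; combination index with confidence intervals by computer algorithm.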

[4] = system: PBMC; experiment: Reduction in dexelvucitabine diphosphate choline level in human PBMC at 1 uM; type: functional; design: scale not given: the % may be the effect or the level left; how it was run: as §2
[5] = system: CCRF-CEM; experiment: Reduction in [3H]dexelvucitabine triphosphate in human CEM cells at 1 uM; type: functional, cell-based
How it was run: (§3)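 Competition assay in triplicate in CEM and PHA-stimulated PBM cells (2 x 10^6 per point). Cells received 10 µM [3H]3TC plus unlabeled DFC, or 10 µM [3H]DFC plus unlabeled 3TC, with the unlabeled drug at 1, 33.3 or 100 µM, for 4 h. After cold-PBS washes, 60% methanol extracts were separated by ion-pair reverse-phase HPLC. Labeled metabolites, including TP and DP-choline, were quantified by scintillation counting against radiolabel alone.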

[6] = system: PBMC; experiment: Reduction in dexelvucitabine diphosphate choline level in PHA-stimulated human PBMC at 1 uM; type: functional, cell-based; how it was run: as §3
[7] = system: CCRF-CEM; experiment: Reduction in dexelvucitabine diphosphate choline level in human CEM cells at 33.3 uM; type: functional; design: scale not given: the % may be the effect or the level left; how it was run: as §2
[8] = system: PBMC; experiment: Reduction in dexelvucitabine diphosphate choline level in human PBMC at 100 uM; type: functional; design: scale not given: the % may be the effect or the level left; how it was run: as §2
[9] = system: CCRF-CEM; experiment: Reduction in [3H]dexelvucitabine triphosphate in human CEM cells per 10^6 cells at 33.3 uM; type: functional; how it was run: as §2
[10] = system: CCRF-CEM; experiment: as §1; type: functional; design: scale not given: the % may be the effect or the level left; how it was run: as §2; remark: listed apart in the source
[11] = system: PBMC; experiment: Reduction in dexelvucitabine diphosphate choline level in human PBMC at 33.3 uM; type: functional; design: scale not given: the % may be the effect or the level left; how it was run: as §2
[12] = system: CCRF-CEM; experiment: Reduction in [3H]dexelvucitabine triphosphate in human CEM cells per 10^6 cells at 100 uM; type: functional; how it was run: as §2
[13] = system: CCRF-CEM; experiment: Reduction of Lamivudine triphosphate level at 100 uM in human CEM cells; type: functional; design: scale not given: the % may be the effect or the level left
How it was run: (§4)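 CEM or PHA-stimulated primary human PBM cells (2 x 10^6 per point) given 10 µM [3H]3TC plus unlabeled competitor at 1, 33.3 or 100 µM for 4 h, in triplicate; cells washed in cold PBS, extracted overnight in 60% methanol; metabolites separated by ion-pairing reverse-phase C18 HPLC (ammonium acetate/TBAP pH 7.0, methanol gradient); radioactivity counted; detection limit about 0.01 pmol/10^6 cells.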

[14] = system: CCRF-CEM; experiment: Reduction in Lamivudine metabolite level in human CEM cells at 33.3 uM; type: functional; design: scale not given: the % may be the effect or the level left; how it was run: as §4
[15] = system: PBMC; experiment: Reduction of Lamivudine triphosphate level at 100 uM in human PBMC; type: functional; design: scale not given: the % may be the effect or the level left; how it was run: as §4
[16] = system: CCRF-CEM; experiment: Reduction in Lamivudine metabolite level in human CEM cells at 1 uM; type: functional, cell-based; how it was run: as §3
[17] = system: CCRF-CEM; experiment: Reduction in Lamivudine metabolite level in human CEM cells at 100 uM; type: functional; design: scale not given: the % may be the effect or the level left; how it was run: as §4
[18] = system: CCRF-CEM; experiment: Reduction in Lamivudine diphosphate choline level in human CEM cells; type: functional, cell-based; how it was run: as §3
[19] = system: PBMC; experiment: Drug level in human PBMC per 10^6 cells at 10 uM after 4 hrs; type: ADME, cell-based
How it was run: (§5)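 CEM cells or PBM cells stimulated 3 days with PHA, 2 x 10^6 cells per time point, were given 10 µM [3H]DFC or [3H]3TC for 4 h. Cells were washed three times in cold PBS and counted, with viability checked by trypan blue. Metabolites were extracted overnight in 60% methanol and resolved by ion-pair C18 HPLC (ammonium acetate/TBAP pH 7.0, 0–50% methanol), then radioactivity was counted. LOD was about 0.01 pmol/10^6 cells.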

[20] = system: CCRF-CEM; experiment: Drug level in human CEM cells per 10^6 cells at 10 uM after 4 hrs; type: ADME, cell-based; how it was run: as §5

Work on `Nc1ccn([C@@H]2CS[C@H](CO)O2)c(=O)n1` (single isomer, unassigned) [LAMIVUDINE] yielded an Activity [1] of 74%, an Activity [2] of 92% and an EC50 [3] of 26 nM. The EC90 [3] was 120 nM, the Activity [4] was 48% and the Activity [5] was “inactive”. For the same compound, the Activity [6] was “Active”, the Activity [7] was 83% and the Activity [8] was 92%. For the same compound, the Activity [9] was 0.67 pmol, the Activity [10] was 74% and the Activity [11] was 83%. The Activity [12] was 0.41 pmol.
In the case of `Nc1nc(=O)n([C@H]2C=C[C@@H](CO)O2)cc1F` [DEXELVUCITABINE], the Activity [13] is reported as 25%, the Activity [14] is reported as 10% and the Activity [15] is reported as 46%. For the same compound, the EC50 [3] was 75 nM, the EC90 [3] was 230 nM and the Activity [16] was “inactive”. The Activity [17] was 13% and the Activity [18] was “inactive”.
Compound `Nc1ccn([C@@H]2CS[C@H](COP(=O)(O)OP(=O)(O)OP(=O)(O)O)O2)c(=O)n1` [LAMIVUDINE TRIPHOSPHATE] has a Drug uptake [19] of 2.01 pmol and a Drug uptake [20] of 5.7 pmol.
